Assay outcomes from PubChem.
This is a sample that favours compounds with a hit; in the whole collection about 3.7% have one here.
KCNK9 inh: human KCNK9 channel inhibition. HEK293 KCNK9, FluxOR thallium flux fluorescence; stronger effect = lower value. Q9NPC2. 310,000 tested, 1.2% active. B-score at 10 µM;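 active = ratio B-score over 3 SD below the library mean, with starting fluorescence within 5 SD of its mean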;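 also: negative B-score means less thallium flux so channel inhibition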
Target sequence (Q9NPC2 whole entry, looked up): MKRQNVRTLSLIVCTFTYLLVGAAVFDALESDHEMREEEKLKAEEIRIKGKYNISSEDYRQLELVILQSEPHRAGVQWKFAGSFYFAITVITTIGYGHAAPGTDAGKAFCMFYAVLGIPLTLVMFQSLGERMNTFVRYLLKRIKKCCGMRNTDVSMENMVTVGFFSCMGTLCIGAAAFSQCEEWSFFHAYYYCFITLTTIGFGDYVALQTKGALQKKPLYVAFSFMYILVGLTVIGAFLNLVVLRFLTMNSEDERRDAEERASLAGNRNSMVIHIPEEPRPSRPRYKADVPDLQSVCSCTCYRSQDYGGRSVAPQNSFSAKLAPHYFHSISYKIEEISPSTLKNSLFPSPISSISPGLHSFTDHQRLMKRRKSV
KCNK3 inh: human KCNK3 channel inhibition, primary screen. O14649. CHO-KCNK3 thallium flux, FluxOR fluorescence; stronger effect = lower value. B-score at 10 µM. 340,000 tested, 0.84% active;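 active = B-score under library mean minus 4 SD, starting fluorescence ratio at most library mean plus 5 SD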;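 also: more negative B-score means stronger inhibition of thallium flux through KCNK3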
Target sequence (O14649 whole entry, looked up): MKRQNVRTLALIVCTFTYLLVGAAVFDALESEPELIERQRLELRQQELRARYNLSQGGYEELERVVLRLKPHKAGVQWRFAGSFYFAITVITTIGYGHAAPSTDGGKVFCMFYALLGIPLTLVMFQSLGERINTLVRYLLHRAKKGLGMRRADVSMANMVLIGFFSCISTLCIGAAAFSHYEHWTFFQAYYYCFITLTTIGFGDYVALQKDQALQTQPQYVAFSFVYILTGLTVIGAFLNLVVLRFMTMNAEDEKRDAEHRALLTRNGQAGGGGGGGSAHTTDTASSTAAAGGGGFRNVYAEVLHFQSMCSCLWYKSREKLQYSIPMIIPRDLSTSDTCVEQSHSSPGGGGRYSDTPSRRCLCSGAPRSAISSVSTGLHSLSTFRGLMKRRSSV
Kir21 inh: inhibitors of mouse Kir2.1 inward-rectifier potassium channel; P35561; HEK293-Kir2.1, FluxOR thallium flux fluorescence; stronger effect = lower value; B-score at 10 µM; 310,000 tested, 0.85% active; AID 1672;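 active = fluorescence ratio B-score at or below minus 3 SD of library scores, with starting-brightness B-score within 2 SD, cut at about -4.2 in these data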;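 also: channel flux triggered by added potassium and thallium sulfate stimulus; B-score of peak minus minimum fluorescence over baseline after thallium stimulus; more negative B-score means stronger Kir2.1 block with less thallium influx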
KCNQ1 act: potentiates or activates the human KCNQ1 potassium channel; P51787; CHO-K1 KCNQ1, thallium flux FluxOR fluorescence; stronger effect = higher value; B-score at 10 µM; 310,000 tested, 0.35% active;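 active = fluorescence ratio B-score, a plate-corrected score, at least three library SD, with initial intensity B-score within 5 SD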
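Doses: Single concentration per compound, DMSO matched to controls | Test system: KCNQ1-transfected CHO-K1 cells | Timing: 90 min dye loading and 20 min compound exposure, both at room temperature | Measured by: Kinetic FluxOR thallium fluorescence, 10-s 1-Hz baseline, 110-s post-stimulus read | Medium: Assay buffer with matched DMSO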
hERG rescue: hERG (human) protection from proarrhythmic block. Q12809. CHO-hERG, FluxOR thallium flux, dofetilide IC70 present. activation (rescue from dofetilide block), less the hit threshold, % at 10 µM. 310,000 tested, 0.51% active;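 active = activation above the mean of controls blocked by dofetilide plus 5 SD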;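 also: thallium influx through hERG after potassium depolarization seen as dye fluorescence rise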
KCNQ1 inh: human KCNQ1 channel inhibition | P51787 | B-score at 10 µM | 310,000 tested, 1.3% active | CHO-K1 KCNQ1, FluxOR thallium flux fluorescence; stronger effect = higher value;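 active = compounds whose thallium flux B-score, printed positive for inhibition, exceeds three library SD while starting fluorescence stays within three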;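 also: channel opened by potassium depolarization with thallium stimulus after 20 min compound exposure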
KCNQ1 inh valid: reconfirmed blocker of the human KCNQ1 potassium channel; 1,600 tested, 93% active; inhibition, % at 10 µM; KCNQ1 cell line, FluxOR thallium flux fluorescence; shares compounds with KCNQ1 inh;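 active = primary screen active, with duplicate mean exceeding buffer control mean plus 3 SD of buffer wells, cut at about 28% in these data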;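 also: 0% = buffer control ratio and 100% = XE991 inhibitor control ratio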
CHO KCNQ1 ctr: counter-screen for KCNQ1 inhibitors: effect in parental CHO cells; shares compounds with KCNQ1 inh; parental CHO-K1, FluxOR thallium flux fluorescence ratio; stronger effect = lower value; zero means no signal rise above baseline; fluorescence ratio (Tl flux) at 10 µM; 1,600 tested, 21% active; AID 588366;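 active = mean of duplicate thallium-flux fluorescence ratios in parental host cells more than 5 SD below the buffer control mean, cut at about 0.38 in these data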;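 also: ratio is peak minus minimum fluorescence divided by baseline fluorescence; actives read low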
KCNQ1 ephys val: human KCNQ1 inhibition validated by electrophysiology; shares compounds with KCNQ1 inh; KCNQ1-CHO cells, automated patch clamp current; calls only at 10 µM; 490 tested, 20% active; AID 624120;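 active = KCNQ1 current drop exceeding 3 SD of negative control wells, seen in both duplicate runs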;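 also: steady state current during a 2 s step from -80 to +40 mV; negative values mean current inhibition and positive values mean potentiation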
KCNQ2 inh: selectivity of KCNQ1 inhibitors: inhibition of rat KCNQ2 channel; inhibition, % at 10 µM; KCNQ2 cells, FluxOR thallium flux fluorescence; shares compounds with KCNQ1 inh; 1,600 tested, 71% active;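 active = mean percent inhibition of the KCNQ2 thallium signal more than 5 SD above the buffer-only control wells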;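 also: KCNQ2 expressed in CHO cells; 0% = buffer control wells and 100% = XE-991 inhibitor control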
KCNQ1-KCNE1 inh: human KCNQ1/KCNE1 inhibition in KCNQ1 specificity screen; inhibition, % at 10 µM; KCNQ1/KCNE1 cells, FluxOR thallium flux fluorescence; shares compounds with KCNQ1 inh; 1,600 tested, 77% active; AID 652147;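 active = mean percent inhibition of duplicate wells above the buffer-only control mean plus 3 SD of those controls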;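 also: 0% = buffer only wells and 100% = XE-991 inhibitor control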
KCNK9 block conf: confirmation of human KCNK9 potassium channel inhibitors; shares compounds with KCNK9 inh; HEK293 KCNK9 cells, FluxOR thallium flux fluorescence; inhibition, % at 10 µM; 4,900 tested, 43% active;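 active = thallium signal inhibited by more than 5 SD of the compound-free buffer control wells, on both duplicate plates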;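 also: 0% = assay buffer control wells without compound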
Kir2-1 spec: selectivity of KCNK9 modulators against mouse Kir2.1; shares compounds with KCNK9 inh; Kir2.1 cells, FluxOR thallium flux fluorescence; inhibition, % at 10 µM; 4,900 tested, 4% active;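 active = thallium signal drop more than 5 SD beyond the mean of the no-compound control wells, seen in both duplicate plates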;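 also: signal is fluorescence rise after thallium addition divided by baseline fluorescence; plate controls were assay buffer only for no effect and full block by chlorpromazine control for full effect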
HEK293 Tl ctr: second counter-screen for KCNK9 modulators: effect in non-induced cells; shares compounds with KCNK9 inh; non-induced KCNK9-HEK293, FluxOR thallium flux; inhibition, % at 10 µM; 4,900 tested, 40% active; AID 492997;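 active = thallium signal drop beyond 5 SD of the untreated control mean, on both duplicate plates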;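 also: plate controls were buffer only IC0 wells for no effect and SID17386958 at its maximal inhibitory level for full effect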
* hit, by the source's call; i = inactive; nt = no result shown; + = active, no number.

SMILES	KCNK9 inh	KCNK3 inh	Kir21 inh	KCNQ1 act	hERG rescue	KCNQ1 inh	KCNQ1 inh valid	CHO KCNQ1 ctr	KCNQ2 inh	KCNQ1-KCNE1 inh	KCNK9 block conf	Kir2-1 spec	HEK293 Tl ctr	others
Cc1cccc(NC(=O)CN2CCc3cc4c(cc3C2)OCCCO4)c1	i	i	0.45	i	-8	i	nt	nt	nt	nt	i	i	i
O=C(Nc1ccccc1Cl)c1sccc1-c1ccccc1	-9.7*	i	-0.1	i	-5	6*	+	0.35*	i	i	34%*	i	30%*
CN(CC(=O)Nc1cccc(F)c1)CC(=O)Nc1cc(S(=O)(=O)N2CCOCC2)ccc1Cl	nt	i	nt	nt	nt	nt	nt	nt	nt	nt	nt	nt	nt
S=C(Nc1ccc(Cc2ccncc2)cc1)Nc1cccc(Cl)c1	i	i	0.39	i	-10	8*	68*	0.51	86%*	37%*	i	i	i
COc1ccc2c(c1)-c1nc(NC(=O)c3cccs3)sc1CC2	-16*	i	0.7	i	-11	7*	108*	0.39	100%*	190%*	75%*	i	35%*	KCNQ1 ephys val=i
Cc1cccc(-c2noc(CN(C(=O)/C=C/c3ccccc3Cl)C(C)C)n2)c1	i	i	0.07	i	-10	i	nt	nt	nt	nt	nt	nt	nt
CNC[C@H]1Oc2c(NS(=O)(=O)c3ccccc3)cccc2C(=O)N([C@H](C)CO)C[C@@H]1C	nt	i	nt	nt	nt	nt	nt	nt	nt	nt	nt	nt	nt
COc1ccc(C(=O)Nc2ccnn2C2CCN(C(=O)c3cnsn3)CC2)cc1	i	i	3.1	i	-5	i	nt	nt	nt	nt	nt	nt	nt
Cc1ccc(Cl)cc1NC(=O)CC(O)(C(F)(F)F)C(F)(F)F	-19*	i	1.1	i	-18	8*	90*	0.47	i	83%*	i	29%*	28%*
COc1ccc(-c2onc(C)c2-c2cnn(-c3ccccc3)c2)c(O)c1C	i	i	0.22	i	-10	6*	44*	0.4	115%*	39%*	i	i	i
CCCOC(=O)C(C)n1c(-c2ccccc2)nc2ccccc2c1=O (stereo unspecified)	-11*	i	-1.6	i	-9	7*	0	0.48	i	58%*	51%*	i	36%*
N#CC(C#N)=C1C=CC=CN1/C(=C\c1ccco1)C(=O)c1ccc(Br)cc1	nt	i	nt	nt	nt	nt	nt	nt	nt	nt	nt	nt	nt
Clc1cccc(NCc2ccccc2)n1	i	i	-2.3	i	-23	i	nt	nt	nt	nt	nt	nt	nt
CC(C)(C)c1ccc(C2(C)NC(=O)N(CC(=O)NC3CCS(=O)(=O)C3)C2=O)cc1 (stereo unspecified)	nt	i	nt	nt	nt	nt	nt	nt	nt	nt	nt	nt	nt
Cc1ccc(S(=O)(=O)N2CCN(Cc3ccccc3C(F)(F)F)CC2)cc1	i	i	-0.82	i	-12	10*	85*	0.41	94%*	94%*	i	i	i
O=C(COC(=O)c1nc(Cl)ccc1Cl)NCc1ccccc1	i	i	1.3	i	-13	i	nt	nt	nt	nt	nt	nt	nt
O=C(Nc1ccc(Cl)cc1)Nc1ccccc1NS(=O)(=O)c1cccs1	-10*	i	-1.8	i	-6	7*	81*	0.56	66%*	i	32%*	i	i
CC1(C)CC2(CC(c3ccccc3F)c3ccc(O)c(O)c3O2)NC(=S)N1 (stereo unspecified)	i	i	0.43	i	-9	i	nt	nt	nt	nt	nt	nt	nt
S=C(c1ccc(-c2cccc(Cl)c2)o1)N1CCCCC1	-8.8*	i	0.12	i	-9	6*	92*	0.41	87%*	100%*	32%*	i	32%*	KCNQ1 ephys val=i
CCOc1cc(/C=N/N=C2/NC(=O)C(CC(=O)O)S2)ccc1OCc1ccc(Cl)cc1Cl (stereo unspecified)	i	i	-2.1	i	-5	i	nt	nt	nt	nt	i	i	i
O=C(Nc1ccc(Oc2cccc3ccccc23)cc1)c1ccco1	-14*	i	1.4	i	-12	11*	160*	0.29*	i	+	54%*	i	31%*
CC(=O)c1sc2nc(-c3cccs3)cc(C(F)(F)F)c2c1N	-9.1*	i	-3.7	i	-4	7*	104*	0.29*	i	154%*	42%*	30%*	66%*
CC(C)CNC(=O)c1oc2ccccc2c1COc1ccccc1	i	i	-2.1	i	-9	i	nt	nt	nt	nt	i	i	i
CC1CN(Cc2ccccc2)C(=O)N(c2ccccc2)C1=O (stereo unspecified)	nt	i	nt	nt	nt	nt	nt	nt	nt	nt	nt	nt	nt
CN1/C(=C\C(=O)Nc2cccc(Cl)c2)C(C)(C)c2ccccc21	-8.2*	i	0.41	i	-14	9*	120*	0.39	125%*	169%*	45%*	i	34%*	KCNQ1 ephys val=i
CCOc1ccc(OC(=O)NC(c2ccccc2)C(Cl)(Cl)Cl)cc1 (stereo unspecified)	i	i	0.19	i	-17	8*	111*	0.43	101%*	168%*	i	i	i
OCCN1CCN(CC#CCn2c3ccccc3c3ccccc32)CC1	i	i	-4.1	i	-7	i	nt	nt	nt	nt	nt	nt	nt
O=C1CC(N2CCN(S(=O)(=O)c3cccc(C(F)(F)F)c3)CC2)C(=O)N1Cc1ccccc1 (stereo unspecified)	i	i	-0.1	i	-4	i	nt	nt	nt	nt	i	i	i
